In data set [1] the test system is Pancreatic acinar cell. In words: Inhibition of taurolithocholate acid 3-sulfate-induced necrosis in CD1 mouse pancreatic acinar cells at 10 uM after 30 mins by propidium iodide staining based confocal microscopic analysis. It is filed as functional. The essentials:
(§1)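 Freshly isolated murine pancreatic acinar cells were exposed to the pancreatitis toxin taurolithocholate acid 3-sulphate (500 µM) with inhibitor at 0.1, 1.0 and 10 µM or at 1 and 10 µM.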

In data set [2] the test system is Pancreatic acinar cell. The experiment in a line: Inhibition of taurolithocholate acid 3-sulfate-induced necrosis in CD1 mouse pancreatic acinar cells at 1 uM after 30 mins by propidium iodide staining based confocal microscopic analysis. It is filed as functional. The essentials: as §1
Data set [3] is described as follows: Cytotoxicity against CD1 mouse pancreatic acinar cells at 1 to 10 uM after 30 mins by propidium iodide staining based confocal microscopic analysis. The conditions noted are these: pancreatic acinar cell, 0.5 h. The essentials: (§2)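 As a parallel cytotoxicity control, freshly isolated murine pancreatic acinar cells were exposed to compounds alone, without TLCS, at 0.1, 1.0 and 10 µM or at 1 and 10 µM. Necrotic cell death was scored.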

Data set [4] concerns Pancreatic acinar cell. In words: Inhibition of taurolithocholate acid 3-sulfate-induced necrosis in CD1 mouse pancreatic acinar cells at 1 to 10 uM after 30 mins by propidium iodide staining based confocal microscopic analysis. The class given is functional. A digest of the protocol: as §1
The nature of data set [5]: Cytotoxicity against CD1 mouse pancreatic acinar cells at 0.1 to 10 uM after 30 mins by propidium iodide staining based confocal microscopic analysis. As to conditions: pancreatic acinar cell, 0.5 h. The essentials:
as §2

Data set [6] relates to Pancreatic acinar cell. In words: Inhibition of taurolithocholate acid 3-sulfate-induced change in mitochondrial membrane potential in CD1 mouse pancreatic acinar cells at 0.1 to 10 uM after 30 mins by tetramethyl rhodamine methyl ester dye based fluorescence analysis. The class given is functional, cell membranes.
Data set [7] has as its system Pancreatic acinar cell. The experiment in a line: Inhibition of taurolithocholate acid 3-sulfate-induced necrosis in human pancreatic acinar cells at 10 uM after 30 mins by propidium iodide staining based confocal microscopic analysis. The class given is functional.
The nature of data set [8]: Cytotoxicity against CD1 mouse pancreatic acinar cells at 10 uM after 30 mins by propidium iodide staining based confocal microscopic analysis. As to conditions: pancreatic acinar cell, 0.5 h. The essentials: as §2

The values that follow come from ChEMBL document CHEMBL3797189, “Small Molecule Inhibitors of Cyclophilin D To Protect Mitochondrial Function as a Potential Treatment for Acute Pancreatitis” (J Med Chem, 2016).

Calls of active or inactive are those of the source. The rule behind the calls is not given here.

Consider `CCOC(=O)[C@H](CCSC)NC(=O)NCc1ccc(N)cc1`, for which the inhibition result with Pancreatic acinar cell [1] is “Active”. The inhibition entry in the data set with Pancreatic acinar cell [2] is “inactive”. The Activity entry in data set [3] is given as “Non-toxic”.

As to `CSCC[C@H](NC(=O)NCc1ccc(N)cc1)C(=O)N1CCC[C@H]1c1ccccc1SC`, the inhibition entry in the data set on Pancreatic acinar cell [4], in the data set on Pancreatic acinar cell [6] and in the data set on Pancreatic acinar cell [7] was “Active” in each case. Also, the Activity entry in data set [5] was “Non-toxic”.

For `Nc1ccc(CNC(=O)NCC(=O)N2CCC[C@@H]2c2ccccc2Br)cc1`, the inhibition result in the data set with Pancreatic acinar cell [1] is “Active”. In addition, the inhibition entry in the data set with Pancreatic acinar cell [2] is “inactive”. For the same compound, the Activity entry in data set [8] is “Toxic”.
